The text below walks through data of ChEMBL document CHEMBL3877262, “Synthesis and antioxidant evaluation of desmethylxanthohumol analogs and their dimers” (Eur J Med Chem, 2017).

Calls of active or inactive are those of the source. The calls are words filed in the database; no cut-off is given here.

A short description of series [1]: Antioxidant activity against H2O2-induced oxidative stress in rat PC12 cells assessed as viable cells at 100 uM pretreated for 0.5 hrs followed by H2O2 challenge measured after 2 hrs by MTT assay (reference value: 25.47%). As to conditions: PC-12, read-out: Activity. Type of series: functional. A general note: Tetrazolium assays rely on reduction of a dye to a coloured formazan, in cell work by metabolically active cells.

For series [2], the system named is PC-12. Briefly: Cytoprotective activity against H2O2-induced oxidative stress in rat PC12 cells assessed as lactate dehydrogenase release at 10 uM pretreated for 30 mins followed by H2O2 challenge measured after 2 hrs by spectrophotometric method (reference value: 479.77 U/L). It is filed as functional.
Series [3] deals with PC-12. Nature of the series: Cytoprotective activity against H2O2-induced oxidative stress in rat PC12 cells assessed as viable cells at 10 uM pretreated for 0.5 hrs followed by H2O2 challenge measured after 2 hrs by Annexin-V-FITC/propidium iodide staining based flow cytometry (reference value: 94.1 %). As to conditions: read-out: Activity. It is filed as functional. (A flow cytometer gives signals particle by particle.)

Series [4] deals with PC-12. Nature of the series: Cytoprotective activity against H2O2-induced oxidative stress in rat PC12 cells assessed as necrotic cells at 10 uM pretreated for 0.5 hrs followed by H2O2 challenge measured after 2 hrs by Annexin-V-FITC/propidium iodide staining based flow cytometry (reference value: 2.4 %). It is filed as functional.
A short description of series [5]: Antioxidant activity against H2O2-induced oxidative stress in rat PC12 cells assessed as GSH level per gram of protein at 10 uM pretreated for 0.5 hrs followed by H2O2 challenge measured after 2 hrs by GSH peroxidase assay (reference value: 59.93 umol). Type of series: functional, PC-12.
For series [6], the system named is PC-12. Briefly: Cytoprotective activity against H2O2-induced oxidative stress in rat PC12 cells assessed as early apoptotic cells at 10 uM pretreated for 0.5 hrs followed by H2O2 challenge measured after 2 hrs by Annexin-V-FITC/propidium iodide staining based flow cytometry (reference value: 1.1 %). It is filed as functional.
Series [7] deals with PC-12. Briefly: Cytoprotective activity against H2O2-induced oxidative stress in rat PC12 cells assessed as late apoptotic cells at 10 uM pretreated for 0.5 hrs followed by H2O2 challenge measured after 2 hrs by Annexin-V-FITC/propidium iodide staining based flow cytometry (reference value: 2.3 %). It is filed as functional.
The nature of series [8]: Antioxidant activity assessed as ABTS radical scavenging activity measured after 10 mins by ABTS assay. It is filed as functional. The procedure, abridged: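 ABTS (10 mM in sodium acetate) oxidised with H2O2 and held 12 h in the dark. It was diluted to A650 0.70 and mixed with compound, shaken 30 s, and A650 read after 10 min. EC50 by nonlinear regression from three independent experiments.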

A short description of series [9]: Antioxidant activity against H2O2-induced oxidative stress in rat PC12 cells assessed as 8-OHdG level at 10 uM pretreated for 0.5 hrs followed by H2O2 challenge measured after 2 hrs (reference value: 123.97 ng/L). Type of series: functional, PC-12.
Series [10] in a line: Antioxidant activity assessed as vitamin-c equivalent measured after 20 mins by FRAP assay. Type of series: functional.
For series [11], the species on record is Rattus norvegicus. Briefly: Cytotoxicity against rat PC12 cells at 200 uM measured after 48 hrs by MTT assay. Type of series: toxicity, cell-based. As to conditions: pc-12, 48 h.
A short description of series [12]: Cytotoxicity against HUVEC measured after 48 hrs by MTT assay. It is filed as toxicity, cell-based. As to conditions: human, HUVEC cells. The essentials: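 HUVECs were seeded at 5×10^3 cells/well for 24 h, then exposed to compounds dissolved in DMSO for 48 h. MTT (5 mg/ml) was added for 4 h, cells solubilized in DMSO and OD read at 490 nm. IC50 was derived from mean OD of triplicate tests.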

Series [13] is filed under the species Rattus norvegicus. Nature of the series: Cytotoxicity against rat PC12 cells at 100 uM measured after 48 hrs by MTT assay. Type of series: toxicity, cell-based. As to conditions: pc-12, 48 h.
Series [14] has as its system PC-12. Briefly: Cytoprotective activity against H2O2-induced oxidative stress in rat PC12 cells assessed as morphological changes at 10 uM pretreated for 0.5 hrs followed by H2O2 challenge measured after 2 hrs. Type of series: functional, cell-based. The essentials:
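PC12 cells were handled as in the H2O2/MTT model: compound at 10 µM for 0.5 h, then H2O2 (100 µM) for 2 h. Morphology (shrinkage, blebbing) was viewed at 200×. Control cells received medium with 0.1% DMSO only. Gallic acid (10 µM) was the positive control.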

For the molecule `CC1(C)C=Cc2c(O)cc(O)c(C(=O)/C=C/c3ccc(O)c(O)c3O)c2O1`, the viability at 100 µM in series [1] was found to be 84%.

Turning to `O=C(O)c1cc(O)c(O)c(O)c1` [GALLIC ACID], the viability at 100 µM in [1] stood at 88.9%. Also, the Activity in [2] came to 326.59 U/L; in [4], 4.2%; in series [5], 99.73 µmol; in series [6], 0.5%; in series [7] it was 13.4%; in [9], 85.7 ng/L. The Activity in series [10] stood at 531 mgequiv/mmol. For the same molecule, the viability at 10 µM in series [3] amounted to 81.9%. Further, in series [8], the EC50 (as a rule, the concentration that produces a half-maximal response) was determined as 0.35 µM.

Take `CC1(C)C=Cc2c(O)cc(O)c(C(=O)/C=C/c3ccc(O)cc3)c2O1`: the viability at 100 µM in [1] is 20.6%. Moreover, the Activity entry in series [11] and in series [13] was “Toxic” throughout. Moreover, in series [12], half-maximal inhibition (IC50 at 48 h) was put at 41.1 µM.

For the molecule `CC1(C)C=Cc2c(O)c(Cc3c(O)c4c(c(C(=O)/C=C/c5ccc(O)cc5O)c3O)OC(C)(C)C=C4)c(O)c(C(=O)/C=C/c3ccc(O)cc3O)c2O1`, the viability at 100 µM in [1] is 43.4%.

As for `CC(C)=CCc1c(O)cc(O)c(C(=O)/C=C/c2ccc(O)cc2)c1O` [DEMETHYLXANTHOHUMOL], the Activity entry in series [11] and in [13] was “Toxic” each time. In [12], half-maximal inhibition (IC50 at 48 h) required 18.9 µM.

Turning to `CC1(C)C=Cc2c(O)c(Cc3c(O)c4c(c(C(=O)/C=C/c5ccc(O)cc5)c3O)OC(C)(C)C=C4)c(O)c(C(=O)/C=C/c3ccc(O)cc3)c2O1`, in [1], the viability at 100 µM is 44.9%.

Consider `CC1(C)C=Cc2c(O)c(Cc3c(O)c4c(c(C(=O)/C=C/c5ccc(O)c(O)c5O)c3O)OC(C)(C)C=C4)c(O)c(C(=O)/C=C/c3ccc(O)c(O)c3O)c2O1`, for which, in series [1], the viability at 100 µM worked out at 85.2%. Moreover, the Activity is 251.45 U/L in series [2]; 0.5% in [4]; 105.71 µmol in [5]; 1.1% in [6]; 2.7% in series [7]; 62.8 ng/L in [9]. The Activity in series [10] came to 648 mgequiv/mmol. In addition, in series [3], the viability at 10 µM was 95.6%. Also, the outcome in series [14] was Active. Besides, the concentration giving a half-maximal response (EC50) in [8] came out at 0.54 µM.

For the molecule `CC1(C)C=Cc2c(O)cc(O)c(C(=O)/C=C/c3cccc(O)c3O)c2O1`, the viability at 100 µM in [1] turned out to be 54.5%.

Consider `CC1(C)C=Cc2c(O)cc(O)c(C(=O)/C=C/c3ccc(O)cc3O)c2O1`, for which, in series [1], the viability at 100 µM was found to be 24.1%.

Consider `CC1(C)C=Cc2c(O)c(Cc3c(O)c4c(c(C(=O)/C=C/c5cccc(O)c5O)c3O)OC(C)(C)C=C4)c(O)c(C(=O)/C=C/c3cccc(O)c3O)c2O1`, for which, in series [1], the viability at 100 µM worked out at 77.5%.
